Test results published in ChEMBL document CHEMBL1777776, “Identification of 2-mercaptohexanoic acids as dual inhibitors of 5-lipoxygenase and microsomal prostaglandin E₂ synthase-1” (Bioorg Med Chem, 2011).
Calls of active or inactive are those of the source. The calls are words filed in the database; no cut-off is given here.

Assays:
[1] = target: T1, Polyunsaturated fatty acid lipoxygenase ALOX15 (Homo sapiens) (UniProt P16050); test: Inhibition of 15-lipoxygenase in A23187-stimulated human PMNL assessed as reduction of 15(S)-H(P)ETE formation up to 10 uM preincubated 15 mins by RP-HPLC analysis in presence of exogenous arachidonic acid
T1 sequence (whole entry): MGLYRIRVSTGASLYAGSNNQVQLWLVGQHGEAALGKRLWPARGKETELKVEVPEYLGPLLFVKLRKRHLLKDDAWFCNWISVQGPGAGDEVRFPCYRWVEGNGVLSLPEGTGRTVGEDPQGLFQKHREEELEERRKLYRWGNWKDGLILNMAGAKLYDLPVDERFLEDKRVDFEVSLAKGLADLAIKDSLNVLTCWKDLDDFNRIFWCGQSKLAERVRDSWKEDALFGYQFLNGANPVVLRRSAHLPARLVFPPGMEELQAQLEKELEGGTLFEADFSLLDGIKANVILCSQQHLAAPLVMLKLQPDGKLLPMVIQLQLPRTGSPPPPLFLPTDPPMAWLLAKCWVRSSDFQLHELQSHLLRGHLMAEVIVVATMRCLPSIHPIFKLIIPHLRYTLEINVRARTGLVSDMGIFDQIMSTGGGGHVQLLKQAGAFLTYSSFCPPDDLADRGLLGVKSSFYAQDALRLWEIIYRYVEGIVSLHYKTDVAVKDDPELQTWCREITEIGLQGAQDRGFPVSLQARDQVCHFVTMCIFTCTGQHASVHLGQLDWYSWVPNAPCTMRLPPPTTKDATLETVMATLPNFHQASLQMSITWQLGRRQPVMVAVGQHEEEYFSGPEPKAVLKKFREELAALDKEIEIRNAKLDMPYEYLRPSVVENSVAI
Summary of the method: (§1)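 Freshly isolated human PMNL (5 × 10⁶/ml PGC buffer: PBS pH 7.4, 1 mg/ml glucose, 1 mM CaCl₂) preincubated with compound 15 min at 37 °C. Stimulated with 2.5 µM A23187 plus exogenous AA for 10 min at 37 °C. Stopped with methanol, PGB₁ added as internal standard, lipoxygenase products analysed by HPLC. Mean of n = 3–5.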

[2] = target: T2, Polyunsaturated fatty acid 5-lipoxygenase (Homo sapiens) (UniProt P09917); test: Inhibition of 5-lipoxygenase in LPS/fMLP-stimulated human PMNL assessed as enzyme product formation preincubated 15 mins by ELISA analysis; details: in the assay text read “10 mins” for “15 mins”
T2 sequence (whole entry): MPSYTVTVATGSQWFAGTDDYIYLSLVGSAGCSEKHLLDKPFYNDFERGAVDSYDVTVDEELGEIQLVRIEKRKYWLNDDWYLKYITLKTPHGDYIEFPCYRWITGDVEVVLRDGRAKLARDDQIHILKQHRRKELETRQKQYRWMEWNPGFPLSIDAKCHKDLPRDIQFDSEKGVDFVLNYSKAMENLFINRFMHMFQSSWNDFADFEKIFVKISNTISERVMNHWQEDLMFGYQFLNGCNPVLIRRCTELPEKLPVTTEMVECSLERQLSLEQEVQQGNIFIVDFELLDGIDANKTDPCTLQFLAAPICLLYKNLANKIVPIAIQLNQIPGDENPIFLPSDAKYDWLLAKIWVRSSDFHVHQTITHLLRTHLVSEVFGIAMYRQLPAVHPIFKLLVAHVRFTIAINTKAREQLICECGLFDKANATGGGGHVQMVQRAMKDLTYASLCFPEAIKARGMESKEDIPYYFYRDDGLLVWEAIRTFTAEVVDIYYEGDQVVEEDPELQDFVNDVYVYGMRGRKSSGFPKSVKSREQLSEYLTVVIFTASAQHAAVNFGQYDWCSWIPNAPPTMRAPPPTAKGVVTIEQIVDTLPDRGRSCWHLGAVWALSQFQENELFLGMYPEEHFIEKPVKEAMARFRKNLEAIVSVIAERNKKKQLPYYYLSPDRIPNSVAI
Summary of the method: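 Human PMNL in PBS/glucose primed with 1 µg/ml LPS for 10 min at 37 °C, then 0.3 U/ml adenosine deaminase added. After another 10 min, cells given compound (0.3–10 µM) for 10 min, then stimulated with 1 µM fMLP. LTB₄ measured by ELISA.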

[3] = target: T3, Polyunsaturated fatty acid lipoxygenase ALOX12 (Homo sapiens) (UniProt P18054); test: Inhibition of 12-lipoxygenase in A23187-stimulated human PMNL assessed as reduction of 12(S)-H(P)ETE formation up to 10 uM preincubated 15 mins by RP-HPLC analysis in presence of exogenous arachidonic acid; summary of the method: as §1
T3 sequence (whole entry): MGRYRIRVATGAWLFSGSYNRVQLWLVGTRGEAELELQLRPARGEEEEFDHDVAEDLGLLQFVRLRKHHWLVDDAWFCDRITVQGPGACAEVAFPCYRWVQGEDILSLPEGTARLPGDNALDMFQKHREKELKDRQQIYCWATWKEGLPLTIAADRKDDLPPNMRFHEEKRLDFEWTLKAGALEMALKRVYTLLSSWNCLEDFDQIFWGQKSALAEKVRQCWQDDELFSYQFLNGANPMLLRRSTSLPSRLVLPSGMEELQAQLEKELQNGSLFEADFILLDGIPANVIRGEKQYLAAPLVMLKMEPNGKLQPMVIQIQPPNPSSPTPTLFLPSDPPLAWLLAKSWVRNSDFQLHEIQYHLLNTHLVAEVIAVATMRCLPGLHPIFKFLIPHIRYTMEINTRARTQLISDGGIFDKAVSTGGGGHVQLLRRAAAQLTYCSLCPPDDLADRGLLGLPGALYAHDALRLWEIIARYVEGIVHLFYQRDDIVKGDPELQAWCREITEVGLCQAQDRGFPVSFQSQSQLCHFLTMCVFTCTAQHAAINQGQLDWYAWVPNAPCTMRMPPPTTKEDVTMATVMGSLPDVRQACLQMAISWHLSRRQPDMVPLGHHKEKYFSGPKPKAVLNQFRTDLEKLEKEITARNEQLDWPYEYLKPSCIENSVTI

inhibition [1]: inactive
inhibition [2]: Active
inhibition [3]: inactive
Structure (SMILES): CCCCC(Sc1ccc(OCCCOc2ccc(-c3ccccc3)cc2)cc1)C(=O)O (stereo not drawn)
